Tested on: MS2 coat protein
Experiment: apparent Kd, MS2 coat protein; higher = weaker binding; RNA-MaP array; FMN 200 µM where present
Summary of the method: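 Designs were transcribed by stalled E. coli RNA polymerase on Illumina sequencing-chip clusters. They were titrated with SNAP-549-labelled MS2 coat protein from 0.7 or 1.5 nM, doubling to 3 µM, without and then with constant ligand. Buffer: 100 mM Tris-HCl pH 7.5, 80 mM KCl, 4 mM MgCl2, BSA, DTT, yeast tRNA, Tween-20. Green signal was normalised to red-channel RNA signal and control-cluster median Fmax. Apparent Kd is the median of filtered per-cluster binding-curve fits.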

[1] = designed as: ON switch for flavin mononucleotide, no ligand
[2] = ligand present: flavin mononucleotide, designed as: ON switch for flavin mononucleotide
[3] = designed as: OFF switch for flavin mononucleotide, no ligand
[4] = ligand present: flavin mononucleotide, designed as: OFF switch for flavin mononucleotide

Sequence	apparent Kd [1] [nM]	apparent Kd [2] [nM]	apparent Kd [3] [nM]	apparent Kd [4] [nM]
AAUUAGGUCACAGGAUAUACAACAUCCAUAGCUGUAGAAGGGUGUCAAAAUAAUAUCUGACAUGAGGAUCACCCAUGUUUCCAC	15.8	12.7	–	–
AAAAAGUGAGGAUAUGCACUGUCCUGUAGACACGAGCAGUUGUAGAAGGCACAUGAGGAUCACCCAUGUUUAAA	–	–	29.2	25.9
UUACAGUACAGGUAGGAUAUGUAGGGUGGUACAUGAGGAUCACCCAUGUAUCCACCCUUCGAACGGCAGAAGGGCCCGUCACUGC	22	15.4	–	–
GUGUAGGUAGGAUAUACAUGAGGAUCACCCAUGUGAAUAAGAUAGAAUAAGAUAAAGUGUAGAAGGGCUAGUGU	–	–	39.6	31.9
UAGAUGGGAGGAUAUGCGUAGAUACGGAUUCGUGUGGUGCUACAUGAGGAUCACCCAUGUAGAAGGCCCGUCUU	–	–	12.8	18.6
GCGAAUUAGUGAGGAUAUACAUAAUUUAAAACUGUAGAAGGCACAAUCCUCAAGACAUGAGGAUCACCCAUGUGGUAUUACGCU	–	–	138	861
UAAUAAUAAUAAUAGCAGUUUACAUGAGGAUCACCCAUGUAUAAGGAUAUCGUCAGGAAUACUGACGAGAAGGUAUACAUCUGC	–	–	20.3	33.6
GAGGACUGUAAAUAAGUAGAAAUACAUGAGGAUCACCCAUGUAAGGAUAUCGUCAGGAAUACUGACGAGAAGGUACAUCAGUCC	–	–	14.5	18.1
UUGUUUGUAGUGAGGAUAUCGUUGAGGAAGAGGAUCGAGAAGGCACAUGAGGAUCACCCAUGUUAGAUGUGGUU	–	–	170	198
GUUAAACAUGAGGAUCACCCAUGUAAGGAUAUGCUGCGGUCGCGCUGACGUGACUGCAGCAGAAGGUACAAAUG	–	–	105	66.9
GGAUUACGAGGAUAUCGAUUUUAGUACAUGAGGAUCACCCAUGUUGUCCAGGUCUCGUUUCGAGAAGGCGUGAUUC	–	–	65.1	48.7
UUAAUUUAGUGAUAUUAUGACAUUAGAAGGCUGUACAUGUUGAUACAUGAGGAUCACCCAUGUAUAGAGGAUAUAGACAAUUUU	–	–	39.8	93.8
CUGUUCCGUGUAGGAUAUGCAUAUUCUCAUUAUGCAGAAGGACAUGAGGAUCACCCAUGUAUGUUAUUAUCAUAUGUUACAUGU	–	–	37.5	321
UAGGACGUCGUAGGAUAUGUAGGAUAUUCCUACAUGAGGAUCACCCAUGUUGACAUGGAAGAAGGACAGAAGGACGAUGUCCAU	224	4.61	–	–
AAAGCUUCCGCCACAUGAGGAUCACCCAUGUCGUAACCGGGACAGGAUAUCCUCGAUGUAUUUGCGGAGAAGGGUCGCAGGUUA	77.1	147	–	–
AUCGGUCCGUAGAAGGGUGACAUGAGGAUCACCCAUGUGCCGUGUGCGUUUAUGCCUCCACGGCCACAGGAUAUACGGAGUUGA	28.2	19.1	–	–
AGCCAGGAUGAGUACCUGAGCGGGAGAAGGUACGAGGGAUCGUCUGGACAUGAGGAUCACCCAUGUAAGGAUAUCCCGCCUAUU	–	–	8.69	15
AGAUGACAAAGUCAUCUCGCUUUGACAUGAGGAUCACCCAUGUAGGAUAUAUUACUCAAAGAGUAAUAGAAGGACAUGUGUCUU	–	–	37.2	104
ACAAAUUAGUGAGGAUAUGCUAAAUUUAUAACAGCAGAAGGCACAAACCUCAAGACAUGAGGAUCACCCAUGUGGAAUAUAGAU	–	–	68	139
AGCUACGUUUCGUAGCAGUGUCAUCGAGAAGGCCUUAUAACAUGAGGAUCACCCAUGUUUGCAUGGGAGGAUAUCGAUGAUACA	20.1	5.63	–	–
UUUUUGUCAGGAUAUGAGUAGUAGUACUAUUGUUUUAUUAUUUAGAAGGGACAUGAGGAUCACCCAUGUUUCUC	–	–	14.9	15.9
CUGUUUCGUGUAGGAUAUGCAUAUUCCCAUUAUGCAGAAGGACAUGAGGAUCACCCAUGUAUGUUAUUAUCAUGUGUUACAUGC	–	–	51	432
UUUGCAUUCCGAGGAUAUUCAUAUAAUAAAUAAACAUGAGGAUCACCCAUGUGGCGAAAGCCUAGGGAGAAGGCGGAAUGCUUU	184	22	–	–
AAGUCUGUACGAGGAUAUCAGUUGUAUCUAGAUUCAACAUGAGGAUCACCCAUGUUGCAAUAGGGUGAGAAGGCGUGUGGGCAA	101	25.3	–	–

Sequence	apparent Kd [1] [nM]	apparent Kd [2] [nM]	apparent Kd [3] [nM]	apparent Kd [4] [nM]
GGGCCGUAGUAGAAGGGAUAUACGAUAGGUAUAUCAGGAUAUACAUGAGGAUCACCCAUGUUCUUACAGUGAUAGUCCUCCCUA	–	–	28.4	65.8
ACAUGCAAGUAGAAGGACGGAUAUUUUGAUAACGUAGGAUAUACAGAAUCAUAUCCACAUGAUAACAUGAGGAUCACCCAUGUA	–	–	11.8	12.4
AGGAUUGUGCUAGGAUAUCCAGGUUUGCAACAAGGAGAAGGAGCACAUGAGGAUCACCCAUGUUCUCAAAGGCCAUGGCAAUAA	–	–	23.4	84.2
CUUUUGUGAGGAUAUCAGUAGUAAAUAAAUAAAUUAACUACUGAGAAGGCACAUGAGGAUCACCCAUGUUCCUU	–	–	13	29.4
ACAUUUAUAUCAGGAUAUACAAUACAAUGAUUAGUAGAAGGGAUUAAUACAUGAGGAUCACCCAUGUCAUGUGUCAUAAUAACC	–	–	25.8	19.6
AACCCUGCCUAGGAUAUACAAAAGUCACAGCUGGUAGAAGGAGGCACAUGAGGAUCACCCAUGUCACCUCGCUU	–	–	13.4	13.7
AUGGUACAUGAGGAUCACCCAUGUCAGGAUAUCGGCUGUGACGUGAAAAGAGUGUUGGCGAGAAGGGACUGCAA	–	–	39.7	45.6
CAGGAUAGAGGAUAUACAUAGAUACAGAUUCAUAUAAUCCUACAUGAGGAUCACCCAUGUAGAAGGCUAUCCUG	–	–	15	46.4
GUAGCAUACCAAGGAUAUUCAGGGCUUGGAUAGACAUGAGGAUCACCCAUGUGGCGAAAGUCUAGGGAGAAGGUGGUAUGCUAC	16	13.8	–	–
GUCCUUUCUGAGGAUAUUAUCUUUUUCGAUUGAUAAGAAGGCAGUACAUGAGGAUCACCCAUGUGGGUUGUCUG	–	–	31	131
AAGGAUAGAGGAUAUACAUAGAUACAGAUUCAUGUAGAAUUACAUGAGGAUCACCCAUGUAGAAGGCUAUCCUA	–	–	635	29
CUUUUGUGAGGAUAUUAGUAGUAAAUGAAUAAAAUUAUUACUGAGAAGGUACAUGAGGAUCACCCAUGUUCCUC	–	–	16.8	24.6
UUAAAUCAUGUAGGAUAUGCAUGGCGAAGCUACGCAGAAGGACAUGAGGAUCACCCAUGUUAAAGCUACCGAGUACGGUGGCAA	–	–	121	193
UUAAAUCAUGUAGGAUAUGCAUGGCGAAGCUACGCAGAAGGACAUGAGGAUCACCCAUGUUCUAGCUACCGAGUUCGGUGGCAA	–	–	20.2	83.8
ACUGGCUUGCAGAAGGGUGACAUGAGGAUCACCCAUGUAGCGGGCCGGCGUAAAGUCAGCGCGCCACAGGAUAUGCAGGCCUCG	74	45.2	–	–
GGAUCGAGUGUGAGGAUAUACCUAUGGAAACAUAGGUAGAAGGCACAUGAGGAUCACCCAUGUCCUAACGGUCC	–	–	350	514
ACACACCCAUGAGGUCCCUCCACAUGAGGAUCACCCAUGUGCAGAAGGUACGGCACGGUGUGCGGUAAGGAUAUGUACAAGUAA	–	–	6.08	7.71
AUGGAUAUCACAGGAUAUGCUAAGGAUACCUUAGCAGAAGGGUGAUCCAUCCUAUGGCUGUACAUGAGGAUCACCCAUGUGUCA	331	41.4	–	–
AAUAUGUUGCAGAAGGUUAUAUUUUUUUCGUACCUCAUGACAUGAGGAUCACCCAUGUAUUUGUUGAAGGAUAUGCAAUAUAUU	–	–	21.5	17.7
GGGAAACAUGAGGAUCACCCAUGUCAGGAUAUGAUACUAUGUACUUCGGUACAUAGUAUCAGAAGGGACAUCAU	–	–	73.8	204
AUCAGUUCGUCAGGAUAUACGUCACUGCGUCAGCAGUGUGGUAAGAUCACAUGAGGAUCACCCAUGUAGAAGGGACGAGCUGAU	–	–	14	214
UAUUUGCAAGGAUAUGAUUUAAGUAACAUGAGGAUCACCCAUGUUUAUCCGUUGUUAUGUUCAGAAGGUGCGUGAU	–	–	50.8	72.4
CGAGAUCUUGAGAAGGCAUAAUAUAUAAUACCACAUGUUUACAUGAGGAUCACCCAUGUUACCUAUGAGGAUAUCAGGAUUUCG	–	–	18.5	16.1
GCACUUAAGUUAGGAUAUGGAUCGGAAAACGAUCCAGAAGGAAUAUGGGAACAUGAGGAUCACCCAUGUUCCACAGACAAGUGC	47.5	24.4	–	–
